A1 apoptosis 2 – A1 inhibitors via caspase activation, primary screen, cell-based, luminescence, HTS, two replicates. MEF A1-2A-BIM cells, caspase-Glo luminescence, 3 h; percent of clofoctol response, DMSO zero. caspase activation, % (test concentration not listed). 24,000 tested, under 10 active; in the data active = caspase activation above about 5.9%
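Material: A1-2A-BIM-expressing MEF cells. Buffer or medium: RPMI-1640 plus 10% FBS. Incubation: cells settled overnight, compound exposure 3 h at 37 °C, 5% CO2. Signal: Caspase-Glo 3/7 luminescence, 1 h at room temperature.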
INS-1E rescue – protection of INS-1E cells from cytokine death, primary screen, ATP luminescence, single point. INS-1E cytokine-induced death, 48 h; normalised: neutral wells 0, positive control 100. protection from cytokine-induced ATP loss, % at 10 µM. 0.1% of 20,000 active;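 active = mean replicate protection from cytokine-induced ATP loss at least 50% and at least 75% of replicates each reaching 50%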
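Assay system: INS-1E rat insulinoma cells. Amount: 8000 cells per well. Medium: phenol-red-free RPMI with 5% fetal bovine serum. Reagent: IL-1β, TNF-α and IFN-γ cytokine mix. Doses: one compound concentration, pin transfer. Schedule: 48 h co-treatment, 10 min post-lysis read. Detection: CellTiter-Glo luminescence measuring cellular ATP.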
T cruzi HTS – inhibitors of intracellular Trypanosoma cruzi, primary screen, cell-based, plate reader, single point, set 2 | intracellular Trypanosoma cruzi in host cells | activity score (inhibition), % at 5.01 µM | 4.9% of 22,000 active; in the data active = activity score above about 55%;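 note: parasites and compound incubated about four days before reading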
Numbers stand for hits; - = inactive; . = no result shown. This is one part of a sample in which hits are shown more often than they occur.

SMILES	A1 apoptosis 2	INS-1E rescue	T cruzi HTS
O=C(N/N=C/c1cn(Cc2ccccc2)c2ccccc12)c1ccccn1	-	-	-
O=C(N/N=C/c1cc(I)cc(I)c1O)c1ccccc1O	-	-	82
C[C@H]1CN([C@@H](C)CO)C(=O)c2cccc(NS(=O)(=O)c3ccccc3)c2O[C@H]1CN(C)Cc1ccc(C(F)(F)F)cc1	.	-	-
C[C@@H]1CN([C@@H](C)CO)C(=O)c2cccc(NC(=O)c3ccncc3)c2O[C@H]1CN(C)Cc1ccc(C(=O)O)cc1	-	-	-
O=C(CCCCCCC(=O)Nc1ccccc1O)N/N=C/[C@H](O)[C@@H](O)[C@H](O)[C@H](O)CO	-	-	-
C[C@@H]1CCCCO[C@@H](CN(C)Cc2ccc(Cl)c(Cl)c2)[C@H](C)CN([C@H](C)CO)C(=O)c2cc(NC(=O)Cc3ccccc3)ccc2O1	-	.	.
CN(C)CCCOc1ccc(/C=N/NC(=O)CCCCCCC(=O)NO)cc1	-	.	.
C=CCN1CCc2cc(OC)c(OC)cc2C1C#Cc1ccccc1 (stereo not given)	-	.	.
O=C(CCCCCC(=O)Nc1ccccc1O)N/N=C/c1cccnc1	-	.	.
COc1ccc(CN(C)C[C@H]2Oc3ccc(NS(=O)(=O)c4ccc(OC)cc4)cc3CC(=O)N([C@H](C)CO)C[C@H]2C)cc1	-	-	64
C[C@@H]1CN([C@H](C)CO)C(=O)c2cc(NS(=O)(=O)c3cccs3)ccc2O[C@H]1CN(C)S(=O)(=O)c1ccc(F)cc1	.	.	-
O=C(N/N=C\c1cccc(O)c1O)c1ccccc1O	.	-	68
CC(C)(C)OC(=O)Nc1cccc(/C=N/NC(=O)c2cccc(C(=O)NO)c2)c1	.	-	-
C[C@@H]1CN([C@H](C)CO)C(=O)c2cccc(NC(=O)c3ccncc3)c2O[C@H]1CN(C)Cc1ccc(-c2ccccc2)cc1	.	-	84
C[C@H]1CN([C@@H](C)CO)C(=O)Cc2cc(NC(=O)Cc3ccccc3)ccc2O[C@@H]1CN(C)Cc1ccc2c(c1)OCO2	-	-	57
COc1ccc2[nH]c(=O)[nH]c(=O)c2c1	-	.	.
C[C@@H]1CCCCO[C@@H](CN(C)Cc2ccc(Cl)c(Cl)c2)[C@@H](C)CN([C@H](C)CO)C(=O)c2cc(NC(=O)CCC(F)(F)F)ccc2O1	.	-	63.1
C[C@@H]1CN([C@@H](C)CO)C(=O)Cc2cc(NC(=O)Cc3ccccc3)ccc2O[C@@H]1CN(C)Cc1ccccc1	.	-	-
C[C@H](CO)N1C[C@H](C)[C@@H](CN(C)CC2CCCCC2)Oc2c(NS(=O)(=O)c3cn(C)cn3)cccc2C1=O	.	-	-
COc1ccc(CN(C)C[C@@H]2Oc3ccc(NS(=O)(=O)c4ccc(F)cc4)cc3CC(=O)N([C@H](C)CO)C[C@H]2C)cc1	.	-	-
COc1ccc(S(=O)(=O)Nc2ccc3c(c2)C(=O)N([C@H](C)CO)C[C@@H](C)[C@H](CN(C)Cc2ccc(C(F)(F)F)cc2)OCCCC[C@@H](C)O3)cc1	-	.	.
C[C@H]1CN([C@@H](C)CO)C(=O)Cc2cc(NC(=O)Nc3ccc4c(c3)OCO4)ccc2O[C@H]1CN(C)Cc1ccccc1	.	-	-
COc1ccc(NC(=O)Nc2ccc3c(c2)CC(=O)N([C@@H](C)CO)C[C@H](C)[C@H](CN(C)Cc2ccc(C(F)(F)F)cc2)O3)cc1	-	-	-
COc1ccc(C#Cc2ccc3c(c2)[C@]2(C(=O)N3)[C@H](C(=O)NC[C@H](O)c3ccccc3)[C@H]3C(=O)O[C@H](c4ccccc4)[C@H](c4ccccc4)N3[C@@H]2c2ccc(O)cc2)cc1	-	.	.
C[C@H](CO)N1C[C@H](C)[C@H](CN(C)Cc2ccc(C(=O)Nc3ccccc3N)cc2)Oc2c(NC(=O)C3CC3)cccc2C1=O	.	-	-
SMILES	A1 apoptosis 2	INS-1E rescue	T cruzi HTS
C[C@@H]1CN([C@H](C)CO)C(=O)c2cccc(NC(=O)c3ccc(-c4nccs4)cc3)c2O[C@H]1CN(C)Cc1ccc(C(=O)Nc2ccccc2N)cc1	-	-	-
C[C@H]1CN([C@@H](C)CO)C(=O)c2cccc(NC(=O)Nc3ccc(C(F)(F)F)cc3)c2O[C@H]1CN(C)Cc1ccc(Oc2ccccc2)cc1	-	-	68.7
O=C(N/N=C/c1ccc2c(c1)CCO2)c1ccccc1O	-	-	-
C[C@H]1CN([C@@H](C)CO)C(=O)c2cc(NC(=O)Nc3ccc(C(F)(F)F)cc3)ccc2O[C@H]1CN(C)Cc1ccc(-c2ccccc2)cc1	.	-	58.0
O=C1c2ccccc2[C@](Cc2ccccc2I)(C(=O)O)[C@H](c2ccc(CO)cc2)N1C1CCCCC1	-	.	.
CN(CCO)c1ccc(/C=N/NC(=O)CCCCCC(=O)NO)cc1	-	.	.
COc1ccc(CN(C)C[C@H]2Oc3ccc(NC(=O)Nc4ccc(C(F)(F)F)cc4)cc3CC(=O)N([C@@H](C)CO)C[C@H]2C)cc1	-	-	68.1
CC(C)(C)OC(=O)N1CCC[C@H]1/C=N/NC(=O)CCCCCC(=O)NO	-	.	.
C[C@H]1CN([C@@H](C)CO)C(=O)c2cccc(NC(=O)Nc3ccc(F)cc3)c2O[C@@H]1CN(C)Cc1ccc(C(F)(F)F)cc1	-	-	-
COC(=O)CCCCCCC(=O)N/N=C/c1ccc([N+](=O)[O-])s1	-	-	81
C[C@H](CO)N1C[C@H](C)[C@H](CN(C)Cc2ccc(-c3ccccc3)cc2)Oc2c(NC(=O)c3ccncc3)cccc2C1=O	-	-	68
C[C@@H]1CN([C@H](C)CO)C(=O)Cc2cc(NS(=O)(=O)c3cccs3)ccc2O[C@@H]1CN(C)S(=O)(=O)c1ccc(F)cc1	.	-	60
C=CCNC(=O)[C@@H]1[C@H]2C(=O)O[C@H](c3ccccc3)[C@H](c3ccccc3)N2[C@H](c2ccc(O)cc2)[C@@]12C(=O)Nc1ccc(C#Cc3ccc(OC)cc3)cc12	-	.	.
C[C@@H]1CN([C@H](C)CO)C(=O)Cc2cc(NC(=O)CCCCCC(=O)Nc3ccccc3N)ccc2O[C@@H]1CN(C)C(=O)Nc1cccc2ccccc12	-	-	-
C[C@@H]1CCCCO[C@H](CN(C)Cc2ccc(C(F)(F)F)cc2)[C@H](C)CN([C@@H](C)CO)C(=O)c2cc(NS(=O)(=O)c3ccc(Cl)cc3)ccc2O1	-	.	.
C[C@@H]1CN([C@@H](C)CO)C(=O)Cc2cc(NC(=O)Cc3ccccc3)ccc2O[C@@H]1CN(C)Cc1ccc(Cl)c(Cl)c1	-	-	66
COc1ccc(O)c(/C=N/NC(=O)CCCCCC(=O)Nc2ccccc2O)c1	.	-	-
NC(=O)C1CCCN(/[N+]([O-])=N/OCCBr)C1 (stereo not given)	-	.	.
C[C@@H]1CN([C@H](C)CO)C(=O)c2cccc(NC(=O)c3cnccn3)c2O[C@H]1CN(C)Cc1ccc(C(=O)Nc2ccccc2N)cc1	.	-	-
C[C@@H]1CN([C@H](C)CO)C(=O)c2cccc(NC(=O)Nc3ccc(C(F)(F)F)cc3)c2O[C@@H]1CN(C)Cc1ccc(-c2ccccc2)cc1	-	-	-
COc1ccc(S(=O)(=O)Nc2ccc3c(c2)CC(=O)N([C@H](C)CO)C[C@@H](C)[C@@H](CN(C)Cc2ccccc2)O3)cc1	-	-	63
C=CCOc1ccccc1/C=N/NC(=O)CCCCCCC(=O)OC	-	-	-
O=C(N/N=C/c1ccc2ccccc2n1)c1ccccc1O	.	-	-
CN(C)CCCOc1ccc(/C=N/NC(=O)CCCCCCC(=O)Nc2ccccc2O)cc1	.	-	87
COC(=O)CCCCCCC(=O)N/N=C/c1cc(Br)cc(OC)c1O	-	-	-
